Measurements published in ChEMBL document CHEMBL1138650, “Inactivation of human S-adenosylhomocysteine hydrolase by covalent labeling of cysteine 195 with thionucleoside derivatives” (Bioorg Med Chem Lett, 2004).

Experiments:
Adenosylhomocysteinase [1] = biological target: T1, Adenosylhomocysteinase (Homo sapiens, UniProt P23526); assay: Binding affinity for human placental S-adenosyl-homocysteine hydrolase
Outline: (§1)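 Recombinant human placental enzyme, purified to homogeneity, at 2 µM, preincubated at 37°C with inhibitor at various concentrations and times in 20 mM potassium phosphate pH 7.5, 1 mM EDTA. Ki and kinact come from a double reciprocal plot of pseudo-first-order inactivation rate versus 1/[I].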
Target sequence in this assay (P23526 whole entry): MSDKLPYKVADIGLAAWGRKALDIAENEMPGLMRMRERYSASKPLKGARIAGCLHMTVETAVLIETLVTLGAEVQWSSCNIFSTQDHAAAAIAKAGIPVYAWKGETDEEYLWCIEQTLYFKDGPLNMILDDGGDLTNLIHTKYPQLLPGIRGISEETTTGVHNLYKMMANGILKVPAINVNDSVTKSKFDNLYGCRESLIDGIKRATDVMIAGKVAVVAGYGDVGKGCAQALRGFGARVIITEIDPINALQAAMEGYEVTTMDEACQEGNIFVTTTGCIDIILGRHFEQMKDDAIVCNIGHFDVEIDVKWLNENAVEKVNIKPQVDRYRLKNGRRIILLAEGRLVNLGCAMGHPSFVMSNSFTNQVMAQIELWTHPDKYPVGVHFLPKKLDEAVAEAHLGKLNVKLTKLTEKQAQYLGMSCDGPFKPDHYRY

Adenosylhomocysteinase [2] = biological target: T1, Adenosylhomocysteinase; assay: Inactivation rate constant for human placental S-adenosyl-homocysteine hydrolase; outline: as §1
Target sequence in this assay (P23526 2-432 limits assumed): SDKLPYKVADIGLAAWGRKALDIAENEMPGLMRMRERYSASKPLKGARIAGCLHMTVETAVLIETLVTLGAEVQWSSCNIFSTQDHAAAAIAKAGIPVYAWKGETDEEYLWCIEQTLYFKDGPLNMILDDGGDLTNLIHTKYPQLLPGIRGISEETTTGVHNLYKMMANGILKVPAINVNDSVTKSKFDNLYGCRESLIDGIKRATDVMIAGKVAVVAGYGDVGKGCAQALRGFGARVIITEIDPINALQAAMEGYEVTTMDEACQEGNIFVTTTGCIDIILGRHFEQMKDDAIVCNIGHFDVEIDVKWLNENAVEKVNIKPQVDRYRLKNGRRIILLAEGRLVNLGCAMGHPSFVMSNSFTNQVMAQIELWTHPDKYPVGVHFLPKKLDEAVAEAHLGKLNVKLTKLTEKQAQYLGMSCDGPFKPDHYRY

CSSC[C@H]1OC(n2cnc3c(N)ncnc32)[C@H](O)[C@@H]1O (stereo not given in full)
Ki (Adenosylhomocysteinase [1]): 19 µM | Kinact (Adenosylhomocysteinase [2]): 0.05 min⁻¹

Nc1ncnc2c1ncn2C1O[C@H](CS)[C@@H](O)[C@H]1O (stereo not given in full)
Ki (Adenosylhomocysteinase [1]): 4 µM | Kinact (Adenosylhomocysteinase [2]): 0.04 min⁻¹

Nc1ncnc2c1ncn2C1O[C@@H](CSSC[C@H]2OC(n3cnc4c(N)ncnc43)[C@H](O)[C@@H]2O)[C@H](O)[C@@H]1O (stereo not given in full)
Ki (Adenosylhomocysteinase [1]): 96 µM | Kinact (Adenosylhomocysteinase [2]): 0.05 min⁻¹

Nc1ncnc2c1ncn2C1O[C@H]([C@H]2CS2)[C@@H](O)[C@H]1O (stereo not given in full)
Ki (Adenosylhomocysteinase [1]): 50 µM | Kinact (Adenosylhomocysteinase [2]): 0.03 min⁻¹

Nc1ncnc2c1ncn2C1OC([C@@H]2CS2)[C@@H](O)[C@H]1O (single isomer, unassigned)
Ki (Adenosylhomocysteinase [1]): 105 µM | Kinact (Adenosylhomocysteinase [2]): 0.1 min⁻¹
